Measurements taken from ChEMBL document CHEMBL3124940, “Design, synthesis and biological evaluation of D-ring opened galantamine analogs as multifunctional anti-Alzheimer agents” (Eur J Med Chem, 2014).

Assays:
[1] = test system: Rattus norvegicus; test: Toxicity in Wistar rat assessed as lipidperoxidation product level in kidney at 6 umol/100 g body weight, ip by fluorometric analysis relative to control; type: organism-based; conditions: in vivo
Outline: (§1)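 Rats dosed i.p.; tissues taken after 24 h. For GSH/GSSG, tissue homogenized in 11 volumes of 0.2 M sodium phosphate (5 mM EDTA, pH 8.0) plus 4 volumes of 25% metaphosphoric acid and centrifuged 12 000 × g, 4 °C, 30 min; supernatant read photometrically (GSH) or fluorometrically (GSSG). Lipid peroxidation products measured as TBARS in 19-volume ice-cold saline homogenates, fluorometrically.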

[2] = test system: Rattus norvegicus; test: Toxicity in Wistar rat assessed as lipidperoxidation product level in kidney at 1 umol/100 g body weight, ip by fluorometric analysis relative to control; type: organism-based; conditions: in vivo; outline: as §1
[3] = test system: Rattus norvegicus; test: Toxicity in Wistar rat assessed as total glutathione level in kidney at 6 umol/100 g body weight, ip by fluorometric analysis relative to control; type: organism-based; conditions: in vivo; outline: as §1
[4] = test system: Rattus norvegicus; test: Toxicity in Wistar rat assessed as total glutathione level in kidney at 1 umol/100 g body weight, ip by fluorometric analysis relative to control; type: organism-based; conditions: in vivo; outline: as §1
[5] = test system: Rattus norvegicus; test: Toxicity in Wistar rat assessed as GSSG level in kidney at 6 umol/100 g body weight, ip by fluorometric analysis relative to control; type: organism-based; conditions: in vivo; outline: as §1
[6] = test system: Rattus norvegicus; test: Toxicity in Wistar rat assessed as GSSG level in kidney at 1 umol/100 g body weight, ip by fluorometric analysis relative to control; type: organism-based; conditions: in vivo; outline: as §1
[7] = test system: Rattus norvegicus; test: Toxicity in Wistar rat assessed as GSH level in kidney at 6 umol/100 g body weight, ip by fluorometric analysis relative to control; type: organism-based; conditions: in vivo
[8] = test system: Rattus norvegicus; test: Toxicity in Wistar rat assessed as GSH level in kidney at 1 umol/100 g body weight, ip by fluorometric analysis relative to control; type: organism-based; conditions: in vivo
[9] = test system: Rattus norvegicus; test: Toxicity in Wistar rat assessed as kidney weight at 6 umol/100 g body weight, ip relative to control; type: organism-based; conditions: in vivo
[10] = test system: Rattus norvegicus; test: Toxicity in Wistar rat assessed as kidney weight at 1 umol/100 g body weight, ip relative to control; type: organism-based; conditions: in vivo
[11] = test system: Rattus norvegicus; test: Toxicity in Wistar rat assessed as lipidperoxidation product level in brain at 6 umol/100 g body weight, ip by fluorometric analysis relative to control; type: organism-based; conditions: in vivo; outline: as §1
[12] = test system: Rattus norvegicus; test: Toxicity in Wistar rat assessed as lipidperoxidation product level in brain at 1 umol/100 g body weight, ip by fluorometric analysis relative to control; type: organism-based; conditions: in vivo; outline: as §1
[13] = test system: Rattus norvegicus; test: Toxicity in Wistar rat assessed as total glutathione level in brain at 6 umol/100 g body weight, ip by fluorometric analysis relative to control; type: organism-based; conditions: in vivo; outline: as §1
[14] = test system: Rattus norvegicus; test: Toxicity in Wistar rat assessed as total glutathione level in brain at 1 umol/100 g body weight, ip by fluorometric analysis relative to control; type: organism-based; conditions: in vivo; outline: as §1
[15] = test system: Rattus norvegicus; test: Toxicity in Wistar rat assessed as GSSG level in brain at 6 umol/100 g body weight, ip by fluorometric analysis relative to control; type: organism-based; conditions: in vivo; outline: as §1
[16] = test system: Rattus norvegicus; test: Toxicity in Wistar rat assessed as GSSG level in brain at 1 umol/100 g body weight, ip by fluorometric analysis relative to control; type: organism-based; conditions: in vivo; outline: as §1
[17] = test system: Rattus norvegicus; test: Toxicity in Wistar rat assessed as GSH level in brain at 6 umol/100 g body weight, ip by fluorometric analysis relative to control; type: organism-based; conditions: in vivo
[18] = test system: Rattus norvegicus; test: Toxicity in Wistar rat assessed as GSH level in brain at 1 umol/100 g body weight, ip by fluorometric analysis relative to control; type: organism-based; conditions: in vivo
[19] = test system: Rattus norvegicus; test: Toxicity in Wistar rat assessed as brain weight at 6 umol/100 g body weight, ip relative to control; type: organism-based; conditions: in vivo
[20] = test system: Rattus norvegicus; test: Toxicity in Wistar rat assessed as brain weight at 1 umol/100 g body weight, ip relative to control; type: organism-based; conditions: in vivo
[21] = test system: Rattus norvegicus; test: Toxicity in Wistar rat assessed as ethoxyresorufin-O-deethylation activity in liver measured as resorufin level at 6 umol/100 g body weight, ip by fluorometric analysis relative to control; type: organism-based; conditions: in vivo
Outline: (§2)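 Rats dosed i.p.; after 24 h, liver homogenized 1:3 w/v in 0.1 M sodium phosphate pH 7.4 and centrifuged at 9000 × g, 4 °C, 20 min. Supernatant protein determined by the Biuret method. Ethoxyresorufin-O-deethylation measured fluorometrically as resorufin formed.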

[22] = test system: Rattus norvegicus; test: Toxicity in Wistar rat assessed as ethoxyresorufin-O-deethylation activity in liver measured as resorufin level at 1 umol/100 g body weight, ip by fluorometric analysis relative to control; type: organism-based; conditions: in vivo; outline: as §2
[23] = test system: Rattus norvegicus; test: Toxicity in Wistar rat assessed as ethoxycoumarin-O-deethylation activity in liver measured as 7-hydroxycoumarin level at 6 umol/100 g body weight, ip by fluorometric analysis relative to control; type: organism-based; conditions: in vivo
[24] = test system: Rattus norvegicus; test: Toxicity in Wistar rat assessed as ethoxycoumarin-O-deethylation activity in liver measured as 7-hydroxycoumarin level at 1 umol/100 g body weight, ip by fluorometric analysis relative to control; type: organism-based; conditions: in vivo
[25] = test system: Rattus norvegicus; test: Toxicity in Wistar rat assessed as ethylmorphine-N-demethylation activity in liver measured as formaldehyde level at 6 umol/100 g body weight, ip by photometric analysis relative to control; type: organism-based; conditions: in vivo
[26] = test system: Rattus norvegicus; test: Toxicity in Wistar rat assessed as ethylmorphine-N-demethylation activity in liver measured as formaldehyde level at 1 umol/100 g body weight, ip by photometric analysis relative to control; type: organism-based; conditions: in vivo
[27] = test system: Rattus norvegicus; test: Toxicity in Wistar rat assessed as protein content in liver at 6 umol/100 g body weight, ip by Biuret method relative to control; type: organism-based; conditions: in vivo; outline: as §2
[28] = test system: Rattus norvegicus; test: Toxicity in Wistar rat assessed as protein content in liver at 1 umol/100 g body weight, ip by Biuret method relative to control; type: organism-based; conditions: in vivo; outline: as §2
[29] = test system: Rattus norvegicus; test: Toxicity in Wistar rat assessed as lipidperoxidation product level in liver at 6 umol/100 g body weight, ip relative to control; type: organism-based; conditions: in vivo
[30] = test system: Rattus norvegicus; test: Toxicity in Wistar rat assessed as lipidperoxidation product level in liver at 1 umol/100 g body weight, ip relative to control; type: organism-based; conditions: in vivo
[31] = test system: Rattus norvegicus; test: Toxicity in Wistar rat assessed as total glutathione level in liver at 6 umol/100 g body weight, ip by fluorometric analysis relative to control; type: organism-based; conditions: in vivo
Outline: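 Rats were dosed, killed 24 h later, and liver and other tissues were taken. Samples were homogenized in 11 vol 0.2 M sodium phosphate (5 mM EDTA, pH 8.0) plus 4 vol 25% metaphosphoric acid, then spun at 12 000 × g, 4 °C, 30 min. GSH was read photometrically and GSSG fluorometrically in the supernatant, alongside total glutathione.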

[32] = test system: Rattus norvegicus; test: Toxicity in Wistar rat assessed as total glutathione level in liver at 1 umol/100 g body weight, ip by fluorometric analysis relative to control; type: organism-based; conditions: in vivo; outline: as §1
[33] = test system: Rattus norvegicus; test: Toxicity in Wistar rat assessed as GSSG level in liver at 6 umol/100 g body weight, ip by fluorometric analysis relative to control; type: organism-based; conditions: in vivo; outline: as §1
[34] = test system: Rattus norvegicus; test: Toxicity in Wistar rat assessed as GSSG level in liver at 1 umol/100 g body weight, ip by fluorometric analysis relative to control; type: organism-based; conditions: in vivo; outline: as §1
[35] = test system: Rattus norvegicus; test: Toxicity in Wistar rat assessed as GSH level in liver at 6 umol/100 g body weight, ip by fluorometric analysis relative to control; type: organism-based; conditions: in vivo
[36] = test system: Rattus norvegicus; test: Toxicity in Wistar rat assessed as GSH level in liver at 1 umol/100 g body weight, ip by fluorometric analysis relative to control; type: organism-based; conditions: in vivo
[37] = test system: Rattus norvegicus; test: Toxicity in Wistar rat assessed as liver weight at 6 umol/100 g body weight, ip relative to control; type: organism-based; conditions: in vivo
[38] = test system: Rattus norvegicus; test: Toxicity in Wistar rat assessed as liver weight at 1 umol/100 g body weight, ip relative to control; type: organism-based; conditions: in vivo
[39] = test system: Rattus norvegicus; test: Toxicity in Wistar rat assessed as body weight at 6 umol/100 g body weight, ip relative to control; type: organism-based; conditions: in vivo
[40] = test system: Rattus norvegicus; test: Toxicity in Wistar rat assessed as body weight at 1 umol/100 g body weight, ip relative to control; type: organism-based; conditions: in vivo
[41] = test system: Rattus norvegicus; test: Toxicity in Wistar rat assessed as change in movement at 1 umol/100 g body weight, ip; type: organism-based; conditions: in vivo
[42] = test system: Rattus norvegicus; test: Antialzheimer activity in Wistar rat scopolamine-induced cognition impairment model assessed as total exploration time at 1 umol/100 g body weight, ip treated for 5 mins prior to scopolamine-challenge by eight-arm radial maze test relative to control; type: functional
Outline: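 Female 60-day-old Wistar rats (Han:Wist) trained in an eight-arm radial maze to error-free trials under 60 s on three consecutive days; each animal served as its own control. Test agent given i.p. in saline 5 min before scopolamine (0.05 mg/100 g b. wt., i.p. in saline). Errors plus baits not found after 10 min, and total searching time, recorded before and 20, 60, 120 min after scopolamine; n = 14, mean ± SEM.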

[43] = test system: Rattus norvegicus; test: Toxicity in Wistar rat scopolamine-induced cognition impairment model assessed as change in movement at 1 umol/100 g body weight, ip; type: organism-based; conditions: in vivo
Outline: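 60-day-old female Wistar rats were trained in an eight-arm radial maze to no errors in under 60 s on 3 consecutive days; each rat served as its own control. Compound in saline was given i.p., then scopolamine (0.05 mg/100 g, saline, i.p.) 5 min later. Errors plus baits not found after 10 min and total searching time were recorded before and 20, 60 and 120 min after scopolamine; n = 14, mean ± SEM.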

[44] = molecular target: Acetylcholinesterase (Electrophorus electricus, UniProt O42275); test: Inhibition of electric eel AChE using acetylthiocholine iodide as substrate preincubated for 5 mins followed by substrate addition measured after 5 mins by Ellman's method
[45] = molecular target: Cholinesterase (Equus caballus, UniProt P81908); test: Inhibition of equine serum BChE using butyrylthiocholine iodide as substrate preincubated for 5 mins followed by substrate addition measured after 5 mins by Ellman's method
Outline: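 Ellman's method with equine serum BChE and butyrylthiocholine iodide; DTNB read-out at 412 nm, 25 °C. Phosphate buffer pH 8.0. At least five concentrations (normally 10^-4 to 10^-9 M), each in triplicate, to build the inhibition curve. Data are means of at least three determinations.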

[46] = Selectivity ratio of IC50 for electric eel AChE to IC50 for equine serum BChE
Outline: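 AChE is electric eel Type VI-S with acetylthiocholine; BChE is equine serum with butyrylthiocholine. At least five concentrations, each in triplicate. Ratio = IC50(AChE)/IC50(BChE).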

Chain of Cholinesterase (P81908 whole entry): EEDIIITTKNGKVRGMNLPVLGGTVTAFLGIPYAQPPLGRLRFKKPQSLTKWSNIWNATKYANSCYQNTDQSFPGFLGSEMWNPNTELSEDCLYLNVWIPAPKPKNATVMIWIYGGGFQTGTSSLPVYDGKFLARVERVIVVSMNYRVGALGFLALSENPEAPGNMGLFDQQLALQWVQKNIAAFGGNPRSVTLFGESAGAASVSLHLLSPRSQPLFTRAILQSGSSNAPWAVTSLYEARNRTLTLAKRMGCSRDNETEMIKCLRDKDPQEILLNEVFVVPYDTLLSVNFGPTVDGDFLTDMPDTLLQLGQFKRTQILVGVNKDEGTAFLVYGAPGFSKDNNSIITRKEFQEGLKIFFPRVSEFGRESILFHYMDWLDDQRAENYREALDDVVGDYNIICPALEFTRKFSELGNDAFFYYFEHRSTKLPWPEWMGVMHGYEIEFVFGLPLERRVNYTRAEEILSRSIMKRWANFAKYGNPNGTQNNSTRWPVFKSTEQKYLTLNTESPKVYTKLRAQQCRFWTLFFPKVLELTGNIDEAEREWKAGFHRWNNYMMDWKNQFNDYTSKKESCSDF
Chain of Acetylcholinesterase (O42275 whole entry): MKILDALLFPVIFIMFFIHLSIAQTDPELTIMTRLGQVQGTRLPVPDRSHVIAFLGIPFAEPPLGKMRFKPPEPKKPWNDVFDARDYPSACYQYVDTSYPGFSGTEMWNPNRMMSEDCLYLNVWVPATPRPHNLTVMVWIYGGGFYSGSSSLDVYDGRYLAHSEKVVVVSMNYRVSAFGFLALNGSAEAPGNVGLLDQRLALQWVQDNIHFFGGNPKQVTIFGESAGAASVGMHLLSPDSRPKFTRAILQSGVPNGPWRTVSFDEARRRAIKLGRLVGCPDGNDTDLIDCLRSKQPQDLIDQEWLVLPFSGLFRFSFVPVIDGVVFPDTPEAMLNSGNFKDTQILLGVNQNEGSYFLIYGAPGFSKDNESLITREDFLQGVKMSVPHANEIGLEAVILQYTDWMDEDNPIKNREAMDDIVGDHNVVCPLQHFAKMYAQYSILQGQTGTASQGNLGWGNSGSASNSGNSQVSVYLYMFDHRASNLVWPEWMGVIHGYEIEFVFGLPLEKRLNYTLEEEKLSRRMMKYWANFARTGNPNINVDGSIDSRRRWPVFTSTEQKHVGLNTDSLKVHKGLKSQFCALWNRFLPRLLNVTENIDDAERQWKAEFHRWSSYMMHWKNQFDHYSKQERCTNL

Structure (SMILES): Nc1c2c(nc3ccccc13)CCCC2 [TACRINE]
- Activity [1]: 89.2 nmol/g
- Activity [2]: 87.4 nmol/g
- Activity [3]: 1800 µg/g
- Activity [4]: 1821 µg/g
- Activity [5]: 171 µg/g
- Activity [6]: 170 µg/g
- Activity [7]: 1457 µg/g
- Activity [8]: 1480 µg/g
- Activity [9]: 0.61 g
- Activity [10]: 0.65 g
- Activity [11]: 154 nmol/g
- Activity [12]: 123 nmol/g
- Activity [13]: 822 µg/g
- Activity [14]: 824 µg/g
- Activity [15]: 75.6 µg/g
- Activity [16]: 79.9 µg/g
- Activity [17]: 671 µg/g
- Activity [18]: 665 µg/g
- Activity [19]: 1.82 g
- Activity [20]: 1.77 g
- Activity [21]: 100 pmol/mg/min
- Activity [22]: 134 pmol/mg/min
- Activity [23]: 197 pmol/mg/min
- Activity [24]: 207 pmol/mg/min
- Activity [25]: 0.44 nmol/mg/min
- Activity [26]: 0.6 nmol/mg/min
- Activity [27]: 65.5 mg/mL
- Activity [28]: 61.8 mg/mL
- Activity [29]: 62 nmol/g
- Activity [30]: 63.8 nmol/g
- Activity [31]: 3173 µg/g
- Activity [32]: 3378 µg/g
- Activity [33]: 431 µg/g
- Activity [34]: 418 µg/g
- Activity [35]: 2310 µg/g
- Activity [36]: 2542 µg/g
- Activity [37]: 6.2 g
- Activity [38]: 6.8 g
- Activity [39]: 219 g
- Activity [40]: 228 g
- Activity [41]: Toxic
- Time [42]: 237 s
- Activity [43]: Toxic

Structure (SMILES): COc1ccc2c(c1)oc1cccc(CNC(C)C)c12
- IC50 [44]: 11.6 µM
- IC50 [45]: 13.5 µM
- Ratio IC50 [46]: 0.86

Structure (SMILES): CC(C)NCc1cccc2[nH]c3cc(O)ccc3c12
- IC50 [44]: 43.5 µM
- IC50 [45]: 17.3 µM
- Ratio IC50 [46]: 3.54

Structure (SMILES): CC(C)NCc1cccc2oc3cc(O)ccc3c12
- IC50 [44]: 22.6 µM
- IC50 [45]: 18.4 µM
- Ratio IC50 [46]: 1.23
